Published values pooled from the literature.
Lines come from different studies, so protocols differ.
Target: Rho-associated protein kinase 1 (ROCK1, Homo sapiens, UniProt Q13464)

| SMILES | test | test system | setting | measurement | value |
| --- | --- | --- | --- | --- | --- |
| CN(C)C(=O)Cn1cc(-c2nc(C3(c4ccc(-c5cnc(N)nc5)cc4)CC3)no2)cn1 | cell-free assay, competition with immobilised ligand |  | 1 µM | remaining binding | 83% |
| CC(C)(C)c1nc(-c2cccc(NS(=O)(=O)c3c(F)cccc3F)c2F)c(-c2ccnc(N)n2)s1 | enzyme activity, inhibitor, radiometric |  | 1 µM | remaining activity | 104% |
| CN1CCN(c2cnc3c(C4CCN(C(=O)c5ccc(OC(F)(F)F)cc5N)CC4)ncnc3c2)CC1 | cell-free assay, competition with immobilised ligand |  | 1 µM | remaining binding | 100% |
| COc1cc2ncnc(Nc3ccc(Oc4ccccc4)c(C)c3C)c2cc1OC | enzyme activity, inhibitor |  | 1 µM | inhibition | -12% |
| O=S(=O)(c1cccc2cnccc12)N1CCCNCC1 | cell-free assay |  | 0.5 µM | remaining signal | 60.2% |
| CC(C)(O)[C@H]1CC[C@H](Nc2ccc3ncc(-c4cccc(C(F)(F)F)c4)n3n2)CC1 | enzyme activity, inhibitor |  | 1 µM | remaining activity | 94% |
| CN1CC(Oc2cnc(C#N)cc2-c2ccn3nc(NC(=O)C4CC4)cc3c2)C1 | enzyme activity, inhibitor |  | 1 µM | inhibition | 0% |
| O=C(Nc1cnn(-c2csc(C(=O)NC3COC3)c2)c1)Nc1ccccc1Cl | enzyme activity, inhibitor |  | 5 µM | remaining activity | 109% |
| Cn1cncc1C1=CN(c2ncnc3[nH]cnc23)CCS1 | enzyme activity, inhibitor, radiometric |  | 2 µM | inhibition | 88.6% |
| CN(c1ccnc(CNc2nc(Nc3ccc4c(c3)CC(=O)N4)ncc2C(F)(F)F)n1)S(C)(=O)=O | cell-free assay, competition with immobilised ligand |  | 1 µM | remaining binding | 49% |
| Cc1sc(C(=O)NC2COC2)cc1-n1cc(NC(=O)Nc2c(F)cccc2Cl)cn1 | enzyme activity, inhibitor |  | 10 µM | remaining activity | 96.8% |
| Cc1cnc(NC2CCOCC2)nc1-n1cnc(C(=O)NC(CN)c2cc(F)cc(Cl)c2)c1 (centres unmarked) | enzyme activity, inhibitor, radiometric |  | 1 µM | remaining activity | 62% |
| CN(C)C1CCN(CC#Cc2nn(C3CCCC3)c3nc(NCc4ccccc4)ncc23)C1 (centres unmarked) | enzyme activity, inhibitor, FRET |  | 1 µM | inhibition | -1% |
| Cc1ccc(Nc2nccc(N(C)c3ccc4c(C)n(C)nc4c3)n2)cc1S(N)(=O)=O | enzyme activity, inhibitor |  | 0.3 µM | inhibition | -1% |
| Cc1c[nH]c2nccc(Oc3c(F)cc(Nc4cc(Cl)nc(N)n4)cc3F)c12 | cell-free assay, competition with immobilised ligand |  | 0.1 µM | remaining binding | 0.6% |
| Nc1ncnc2occ(-c3ccc(NC(=O)Nc4cc(C(F)(F)F)ccc4F)cc3)c12 | cell-free assay, inhibitor |  | 20 µM | remaining signal | 0.1% |
| N#CCCc1ccc2c(c1)-c1[nH]c3ccc([N+](=O)[O-])cc3c1CC(=O)N2 | cell-free assay |  | 0.5 µM | remaining signal | 38.9% |
| CNc1cc(Oc2cc(C(=O)Nc3cc(N4CCN(C)CC4)cc(C(F)(F)F)c3)ccc2C)ncn1 | target engagement in cells, inhibitor, chemoproteomics | Huh-7 | 1 µM | inhibition | -28.8% |
| CN(C)CC#Cc1ccc(OCCCc2sc(N3CCc4cccc(C(=O)Nc5nc6ccccc6s5)c4C3)nc2C(=O)O)c(F)c1 | cell-free assay, competition with immobilised ligand |  | 1 µM | remaining binding | 100% |
| CC(C)c1ccc(NC(=O)c2cccs2)c(-c2nc3ccccc3[nH]c2=O)c1 | enzyme activity, inhibitor |  | 1 µM | activity vs control | 122% |
| CC(=O)N1CCC(c2ccc(C(=O)NC(=N)N)cc2C(F)(F)F)CC1 | cell-free assay, competition with immobilised ligand |  | 1 µM | remaining binding | 87% |
| COc1cc(Cl)c(C(=O)N[C@@H](CN[C@H]2CC[C@@H](N)CC2)Cc2ccc(C#N)cc2)cc1-c1ccc(CN[C@H](C)c2ccc(C)cc2)o1 | enzyme activity, inhibitor |  | 1 µM | remaining activity | 105% |
| CNC(=O)c1cc(Oc2ccc(NC(=O)Nc3ccc(Cl)c(C(F)(F)F)c3)cc2)ccn1 | enzyme activity, inhibitor |  | 0.3 µM | inhibition | 0% |
| CC/C(=N\NC(=O)C(C)Nc1ccccc1)c1ccc(O)c(C)c1O (centres unmarked) | enzyme activity, inhibitor |  | 0.1 µM | inhibition | 18.5% |
| O=C1NC(=O)c2cc(Nc3ccc(F)cc3)c(Nc3ccc(F)cc3)cc21 | cell-free assay |  | 0.5 µM | remaining signal | 96.7% |
| CN(C)c1ncnc(-c2ccc3nc(Nc4cc(CN5CCN(C(=O)CC(F)(F)F)CC5)ccn4)[nH]c3c2)c1Cl | cell-free assay, competition with immobilised ligand |  | 1 µM | remaining binding | 100% |
| CCCCNc1ncc2c(-c3ccc(F)cc3)nn(C[C@H]3CC[C@H](N)CC3)c2n1 | target engagement in cells, inhibitor, chemoproteomics |  | 20 mM | inhibition | 54.3% |
| O=C1NC(c2ccccn2)Sc2ccccc21 (centres unmarked) | cell-free assay, competition with immobilised ligand |  | 1 µM | remaining binding | 82% |
| CCN(CC)CCNC(=O)c1c(C)[nH]c(/C=C2\C(=O)Nc3ccc(F)cc32)c1C | enzyme activity, inhibitor |  | 10 µM | inhibition | 26% |
